Data taken from PMC3760280 (Structure (London, England : 1993), 2013).
Read-outs that look alike come from different tables or passages of the source. One block for each molecule: values may come before it. Square brackets hold non-standard residues; d marks the D form. Peptide text beside a SMILES is read from it. * marks the point of attachment. FITC = O=C1OC2(c3ccc(O)cc3Oc3cc(O)ccc32)c2ccc(NC(=S)*)cc21; pT = C[C@@H](OP(=O)(O)O)[C@H](N)C(=O)O; pS = N[C@@H](COP(=O)(O)O)C(=O)O

Tests used:
[1] = biological target: GST-TopBP1 BRCT5 (Homo sapiens, UniProt Q92547); experiment: Fluorescence polarization; format: binding
Outline: (§1)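 Human TopBP1 GST fusions of BRCT4/5 (549–746) or BRCT5 (641–746), wild type or point mutants, were expressed in E. coli BL21-Gold and glutathione-affinity purified. Plates sat 15 min at room temperature, then FP was read at ex 485/em 538 nm. Kd was curve-fitted and averaged over ≥3 independent titrations.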

[2] = biological target: GST-BRCT5 K704A (TopBP1) (Homo sapiens, UniProt Q92547, K704A); experiment: Fluorescence polarization; format: binding
Outline: as §1

[3] = biological target: GST-TopBP1 BRCT4/5 (Homo sapiens, UniProt Q92547); experiment: Fluorescence polarization; format: binding
Outline: as §1

[4] = biological target: GST-BRCT5 R681E/K682E (TopBP1) (Homo sapiens, UniProt Q92547, K682E/R681E); experiment: Fluorescence polarization; format: binding
Outline: as §1

[5] = biological target: T1, FITC-labeled MDC1 consensus SDT di-phospho-peptide FITC-GFIDpSDpTDVEEE-NH2; experiment: fluorescence polarisation
T1 peptide: {FITC}-GFID[pS]D[pT]DVEEE-NH2

[6] = biological target: T2, FITC-labeled pSer MDC1 consensus SDT peptide FITC-GFIDpSDTDVEEE-NH2; experiment: fluorescence polarisation
T2 chain: GFIDSDTDVEEE

[7] = biological target: T3, FITC-labeled MDC1 SDT di-phospho-peptide with +2 Val to Asp, FITC-GFIDpSDpTDDEEE-NH2; experiment: fluorescence polarisation
T3 chain: GFIDSDTDDEEE

[8] = biological target: T4, FITC-labeled MDC1 consensus SDT di-phospho-peptide FITC-GFIDpSDpTDVEEE-NH2; experiment: fluorescence polarisation
T4 chain: GFIDSDTDVEEE

[9] = biological target: T5, FITC-labeled non-phosphorylated MDC1 consensus SDT peptide FITC-…-NH2; experiment: fluorescence polarisation
T5 chain: GFIDSDTDVEEE

[10] = biological target: T6, FITC-labeled pThr MDC1 consensus SDT peptide FITC-GFIDSDpTDVEEE-NH2; experiment: fluorescence polarisation
T6 chain: GFIDSDTDVEEE

Sequence of GST-BRCT5 K704A (TopBP1) (Q92547 641-746 K704A): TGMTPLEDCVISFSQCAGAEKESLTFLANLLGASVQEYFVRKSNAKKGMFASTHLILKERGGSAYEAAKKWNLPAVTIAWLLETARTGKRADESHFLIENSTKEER
Sequence of GST-BRCT5 R681E/K682E (TopBP1) (Q92547 641-746 R681E/K682E): as the sequence (Q92547 641-746 K704A) above, with R41E, K42E, A64K counted along it

Molecule: CC[C@H](C)[C@H](NC(=O)[C@H](Cc1ccccc1)NC(=O)CNC(=S)Nc1ccc2c(c1)C(=O)OC21c2ccc(O)cc2Oc2cc(O)ccc21)C(=O)N[C@@H](CC(=O)O)C(=O)N[C@@H](CO)C(=O)N[C@@H](CC(=O)O)C(=O)N[C@H](C(=O)N[C@@H](CC(=O)O)C(=O)N[C@H](C(=O)N[C@@H](CCC(=O)O)C(=O)N[C@@H](CCC(=O)O)C(=O)N[C@@H](CCC(=O)O)C(N)=O)C(C)C)[C@@H](C)O [FITC-GFIDSDTDVEEE-NH2] ({FITC}-GFIDSDTDVEEE-NH2)
Kd [1]: 310 ± 70 µM

B1: GST-TopBP1 BRCT4/5 (549-746) (domain or fragment)
chain: EEGLFSQKSFLVLGFSNENESNIANIIKENAGKIMSLLSRTVADYAVVPLLGCEVEATVGEVVTNTWLVTCIDYQTLFDPKSNPLFTPVPVMTGMTPLEDCVISFSQCAGAEKESLTFLANLLGASVQEYFVRKSNAKKGMFASTHLILKERGGSKYEAAKKWNLPAVTIAWLLETARTGKRADESHFLIENSTKEER
Kd [5]: 27 ± 4 µM

B2: GST-TopBP1 BRCT5 (641-746), Q92547 641-746 (domain or fragment)
chain: TGMTPLEDCVISFSQCAGAEKESLTFLANLLGASVQEYFVRKSNAKKGMFASTHLILKERGGSKYEAAKKWNLPAVTIAWLLETARTGKRADESHFLIENSTKEER
modifications: not checked
Kd [6]: 105 µM
Kd [7]: 24 µM
Kd [8]: 28 µM
Kd [9]: 310 µM
Kd [10]: 98 µM

Now from value to molecule:

Kd [1]: 105 ± 9 µM
Molecule: CC[C@H](C)[C@H](NC(=O)[C@H](Cc1ccccc1)NC(=O)CNC(=S)Nc1ccc2c(c1)C(=O)OC21c2ccc(O)cc2Oc2cc(O)ccc21)C(=O)N[C@@H](CC(=O)O)C(=O)N[C@@H](COP(=O)(O)O)C(=O)N[C@@H](CC(=O)O)C(=O)N[C@H](C(=O)N[C@@H](CC(=O)O)C(=O)N[C@H](C(=O)N[C@@H](CCC(=O)O)C(=O)N[C@@H](CCC(=O)O)C(=O)N[C@@H](CCC(=O)O)C(N)=O)C(C)C)[C@@H](C)O [FITC-GFIDpSDTDVEEE-NH2] ({FITC}-GFID[pS]DTDVEEE-NH2)

Kd [1]: 98 ± 9 µM
Molecule: CC[C@H](C)[C@H](NC(=O)[C@H](Cc1ccccc1)NC(=O)CNC(=S)Nc1ccc2c(c1)C(=O)OC21c2ccc(O)cc2Oc2cc(O)ccc21)C(=O)N[C@@H](CC(=O)O)C(=O)N[C@@H](CO)C(=O)N[C@@H](CC(=O)O)C(=O)N[C@H](C(=O)N[C@@H](CC(=O)O)C(=O)N[C@H](C(=O)N[C@@H](CCC(=O)O)C(=O)N[C@@H](CCC(=O)O)C(=O)N[C@@H](CCC(=O)O)C(N)=O)C(C)C)[C@@H](C)OP(=O)(O)O [FITC-GFIDSDpTDVEEE-NH2] ({FITC}-GFIDSD[pT]DVEEE-NH2)

Kd [1]: 28 ± 4 µM
Kd [2]: 210 ± 50 µM
Kd [3]: 27 ± 4 µM
Kd [4]: 280 ± 60 µM
Molecule: CC[C@H](C)[C@H](NC(=O)[C@H](Cc1ccccc1)NC(=O)CNC(=S)Nc1ccc2c(c1)C(=O)OC21c2ccc(O)cc2Oc2cc(O)ccc21)C(=O)N[C@@H](CC(=O)O)C(=O)N[C@@H](COP(=O)(O)O)C(=O)N[C@@H](CC(=O)O)C(=O)N[C@H](C(=O)N[C@@H](CC(=O)O)C(=O)N[C@H](C(=O)N[C@@H](CCC(=O)O)C(=O)N[C@@H](CCC(=O)O)C(=O)N[C@@H](CCC(=O)O)C(N)=O)C(C)C)[C@@H](C)OP(=O)(O)O [FITC-GFIDpSDpTDVEEE-NH2] ({FITC}-GFID[pS]D[pT]DVEEE-NH2)

Kd [1]: 24 ± 3 µM
Molecule: CC[C@H](C)[C@H](NC(=O)[C@H](Cc1ccccc1)NC(=O)CNC(=S)Nc1ccc2c(c1)C(=O)OC21c2ccc(O)cc2Oc2cc(O)ccc21)C(=O)N[C@@H](CC(=O)O)C(=O)N[C@@H](COP(=O)(O)O)C(=O)N[C@@H](CC(=O)O)C(=O)N[C@H](C(=O)N[C@@H](CC(=O)O)C(=O)N[C@@H](CC(=O)O)C(=O)N[C@@H](CCC(=O)O)C(=O)N[C@@H](CCC(=O)O)C(=O)N[C@@H](CCC(=O)O)C(N)=O)[C@@H](C)OP(=O)(O)O [FITC-GFIDpSDpTDDEEE-NH2] ({FITC}-GFID[pS]D[pT]DDEEE-NH2)
